# According to ChEMBL document CHEMBL4049428, “Exploring Derivatives of Quinazoline Alkaloid l-Vasicine as Cap Groups in the Design and Biological Mechanistic Evaluation of Novel Antitumor Histone Deacetylase Inhibitors” (J Med Chem, 2017):
# The source made the active and inactive calls. The calls are words filed in the database; no cut-off is given here.
# Legend:
# Histone deacetylase 4 = Histone deacetylase 4 (Homo sapiens, UniProt P56524); test: Inhibition of HDAC 4 in human HeLa nuclear extract using fluorogenic HDAC class 2A substrate measured after 60 mins by fluorometric analysis
# Histone deacetylase 5 = Histone deacetylase 5 (Homo sapiens, UniProt Q9UQL6); test: Inhibition of HDAC 5 in human HeLa nuclear extract using fluorogenic HDAC class 2A substrate measured after 60 mins by fluorometric analysis
# HL-60 [1] = test: Cytotoxicity against human HL60 cells assessed as growth inhibition at 10 uM after 48 hrs by MTT assay; assay type: functional; settings: HL-60, 48 h, read-out: GI
# How it was run: (§1)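 MTT assay, 48 h exposure; adherent lines seeded 12 h and suspension lines 4 h before compound. Media: RPMI-1640/10% FCS (THP-1, HL-60, Colo-205, Caco-2, A549), DMEM/10% FCS (A549, MIAPaCa-2, MCF-7). MTT 4 h, formazan dissolved in DMSO, absorbance 570 nm. Mean ± S.D of three experiments in triplicate; SAHA 5 µM reference.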
# Caco-2 = test: Cytotoxicity against human Caco2 cells assessed as growth inhibition at 10 uM after 48 hrs by MTT assay; assay type: functional; settings: Caco-2, 48 h, read-out: GI; how it was run: as §1
# PC-3 = test: Cytotoxicity against human PC3 cells assessed as growth inhibition at 10 uM after 48 hrs by MTT assay; assay type: functional; settings: PC-3, 48 h, read-out: GI
# COLO 205 = test: Cytotoxicity against human COLO205 cells assessed as growth inhibition after 48 hrs by MTT assay; assay type: functional, cell-based; settings: COLO 205, 48 h
# MIA PaCa-2 = test: Cytotoxicity against human MIAPaCa2 cells assessed as growth inhibition after 48 hrs by MTT assay; assay type: functional, cell-based; settings: MIA PaCa-2, 48 h; how it was run: as §1
# MCF7 = test: Cytotoxicity against human MCF7 cells assessed as growth inhibition after 48 hrs by MTT assay; assay type: functional, cell-based; settings: MCF7, 48 h
# Homo sapiens = species: Homo sapiens; test: Inhibition of HDAC in human HL60 cells assessed as increase in acetylated H3K18 levels after 48 hrs by Western blot analysis; assay type: cell-based
# How it was run: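 Cells seeded 2-4 h, treated 48 h with graded compound concentrations (SAHA control); histones acid-extracted (HEPES pH 9 buffer, 0.2 N HCl, 1 h on ice), Bradford-normalised, resolved on 18% SDS gels, blotted to PVDF, probed for acetyl-H3K18 and acetyl-H4K5 with H3 and β-actin loading controls; ECL detection.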
# P388 = test: Antitumor activity against mouse P388 cells implanted in CDF1 mouse assessed as increase in median survival time at 50 mg/kg, ip administered for 9 consecutive days; assay type: functional
# How it was run: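 P388 leukemia cells were harvested from 6–7-day-old ascites grown in the peritoneum of female DBA/2 mice. Female CDF1 mice (18–23 g) received 5×10^5 cells i.p. on day 0. Next day they were randomized into groups of 7 and dosed i.p. daily for 9 consecutive days; controls got 0.2 ml normal saline. Mortality was followed to day 18, with median survival time and %T/C calculated.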
# HL-60 [2] = test: Induction of mitochondrial membrane potential loss in human HL60 cells assessed as intact mitochondrial membrane potential at 1 uM measured after 48 hrs by Rh123 dye-based flow cytometric analysis (reference value: 91.3%); assay type: functional
# How it was run: (§2)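 Cells seeded in 6-well plates 2-4 h, then 48 h with compound; Rh-123 1 µM added for the final half hour; cells centrifuged, washed twice in PBS, resuspended in PBS, and Ψm loss quantified by flow cytometry as percentage of cells.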
# HL-60 [3] = test: Induction of mitochondrial membrane potential loss in human HL60 cells at 0.125 uM measured after 48 hrs by Rh123 dye-based flow cytometric analysis (reference value: 5.6%); assay type: functional; how it was run: as §2
# HL-60 [4] = test: Induction of mitochondrial membrane potential loss in human HL60 cells assessed as intact mitochondrial membrane potential at 0.125 uM measured after 48 hrs by Rh123 dye-based flow cytometric analysis (reference value: 91.3%); assay type: functional; how it was run: as §2
# HL-60 [5] = test: Induction of mitochondrial membrane potential loss in human HL60 cells assessed as intact mitochondrial membrane potential at 5 uM measured after 48 hrs by Rh123 dye-based flow cytometric analysis (reference value: 91.3%); assay type: functional; how it was run: as §2
# HL-60 [6] = test: Induction of mitochondrial membrane potential loss in human HL60 cells at 10 uM measured after 48 hrs by Rh123 dye-based flow cytometric analysis (reference value: 5.6%); assay type: functional; how it was run: as §2
# HL-60 [7] = test: Induction of mitochondrial membrane potential loss in human HL60 cells assessed as intact mitochondrial membrane potential at 10 uM measured after 48 hrs by Rh123 dye-based flow cytometric analysis (reference value: 91.3%); assay type: functional; how it was run: as §2
# MOLT-4 [8] = test: Induction of mitochondrial membrane potential loss in human MOLT4 cells assessed as intact mitochondrial membrane potential at 1 uM measured after 48 hrs by Rh123 dye-based flow cytometric analysis (reference value: 90.4%); assay type: functional; how it was run: as §2
# MOLT-4 [9] = test: Induction of mitochondrial membrane potential loss in human MOLT4 cells assessed as intact mitochondrial membrane potential at 5 uM measured after 48 hrs by Rh123 dye-based flow cytometric analysis (reference value: 90.4%); assay type: functional; how it was run: as §2
# MOLT-4 [10] = test: Induction of reactive oxygen species in human MOLT4 cells at 5 uM measured after 48 hrs by H2DCFDA dye-based flow cytometric analysis (reference value: 1.1%); assay type: functional
# MOLT-4 [11] = test: Induction of reactive oxygen species in human MOLT4 cells at 10 uM measured after 48 hrs by H2DCFDA dye-based flow cytometric analysis (reference value: 1.1%); assay type: functional
# HL-60 [12] = test: Induction of DNA damage in human HL60 cells by comet assay; assay type: functional, cell-based
# How it was run: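 Alkaline comet assay on HL-60 cells in 0.5% low-melting agarose; lysis 2 h cold (2.5 M NaCl, 100 mM Na2EDTA, 10 mM Tris, pH 10, plus 1% Triton X-100); electrophoresis pH>13, 24 V, 300 mA, 40 min; neutralised pH 7.5, ethidium bromide stained; about 100 cells scored by image analysis, dim light.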
# MOLT-4 [13] = test: Induction of autophagy in human MOLT4 cells assessed as acidic vacuole formation in cytoplasm at 10 uM after 48 hrs by acridine orange dye-based fluorescent microscopic analysis; assay type: functional, cell-based
# How it was run: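 Cells treated 48 h with a range of compound concentrations, SAHA 1.0 µM as positive control; acridine orange 1 µg/ml added 15 min before end at 37°C; cells washed in PBS and acidic vacuoles viewed by fluorescence microscopy.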
# MOLT-4 [14] = test: Induction of autophagy in human MOLT4 cells assessed as intracellular LC-3B distribution at 10 uM after 48 hrs by DAPI dye-based immunofluorescent microscopic analysis; assay type: functional, cell-based
# How it was run: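 After 48 h treatment (SAHA 1.0 µM control), cells put on poly-lysine coverslips, fixed 15 min in 4% paraformaldehyde, permeabilised with 0.1% Triton X-100, blocked in 10% BSA; anti-LC-3B 1:100 for 1 h, Alexa Fluor 488 secondary 1:500 for 1 h, DAPI 1 µg/ml counterstain; imaged with 60X oil objective.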
# THP-1 [15] = test: Antimigratory activity in human THP1 cells at 0.125 uM after 48 hrs by wound healing assay; assay type: functional, cell-based
# How it was run: (§3)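 THP-1 cells seeded at high density, attached overnight; monolayer scratched with a pipette tip, debris removed by PBS washes, then test compound added after wounding. Incubated 48 h under standard culture conditions (37°C, 5% CO2); wound images taken at various intervals from time zero.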
# THP-1 [16] = test: Antimigratory activity in human THP1 cells at 10 uM after 48 hrs by wound healing assay; assay type: functional, cell-based; how it was run: as §3
# Histone deacetylase 5, sequence (Q9UQL6 whole entry): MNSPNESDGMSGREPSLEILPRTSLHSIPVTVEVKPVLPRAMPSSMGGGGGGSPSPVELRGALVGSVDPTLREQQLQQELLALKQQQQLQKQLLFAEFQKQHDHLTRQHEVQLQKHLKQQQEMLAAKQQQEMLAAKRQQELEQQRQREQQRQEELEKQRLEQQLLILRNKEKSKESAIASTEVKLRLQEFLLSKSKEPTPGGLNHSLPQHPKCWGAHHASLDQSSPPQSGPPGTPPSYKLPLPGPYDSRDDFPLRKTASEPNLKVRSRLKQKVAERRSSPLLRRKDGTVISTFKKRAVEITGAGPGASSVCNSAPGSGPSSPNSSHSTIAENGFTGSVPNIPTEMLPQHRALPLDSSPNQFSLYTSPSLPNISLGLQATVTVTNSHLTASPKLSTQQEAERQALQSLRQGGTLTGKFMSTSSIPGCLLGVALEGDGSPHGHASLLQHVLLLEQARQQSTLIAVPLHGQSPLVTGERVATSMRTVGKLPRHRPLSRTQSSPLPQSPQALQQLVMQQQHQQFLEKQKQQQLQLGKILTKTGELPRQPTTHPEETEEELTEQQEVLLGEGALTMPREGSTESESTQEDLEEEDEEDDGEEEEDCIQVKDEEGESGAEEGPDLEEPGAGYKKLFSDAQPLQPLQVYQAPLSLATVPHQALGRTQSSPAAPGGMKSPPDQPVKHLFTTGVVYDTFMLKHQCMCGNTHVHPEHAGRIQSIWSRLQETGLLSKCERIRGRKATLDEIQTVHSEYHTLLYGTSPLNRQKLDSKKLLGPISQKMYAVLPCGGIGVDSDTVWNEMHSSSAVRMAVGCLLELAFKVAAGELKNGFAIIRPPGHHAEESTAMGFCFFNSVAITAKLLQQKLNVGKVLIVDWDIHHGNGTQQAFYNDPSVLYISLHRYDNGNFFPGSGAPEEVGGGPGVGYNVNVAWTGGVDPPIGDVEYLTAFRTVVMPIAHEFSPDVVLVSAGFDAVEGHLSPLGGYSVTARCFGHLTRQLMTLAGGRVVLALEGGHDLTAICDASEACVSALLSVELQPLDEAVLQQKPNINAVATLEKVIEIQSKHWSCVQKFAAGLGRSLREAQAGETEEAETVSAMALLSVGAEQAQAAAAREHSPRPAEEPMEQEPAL
# Histone deacetylase 4, sequence (P56524 whole entry): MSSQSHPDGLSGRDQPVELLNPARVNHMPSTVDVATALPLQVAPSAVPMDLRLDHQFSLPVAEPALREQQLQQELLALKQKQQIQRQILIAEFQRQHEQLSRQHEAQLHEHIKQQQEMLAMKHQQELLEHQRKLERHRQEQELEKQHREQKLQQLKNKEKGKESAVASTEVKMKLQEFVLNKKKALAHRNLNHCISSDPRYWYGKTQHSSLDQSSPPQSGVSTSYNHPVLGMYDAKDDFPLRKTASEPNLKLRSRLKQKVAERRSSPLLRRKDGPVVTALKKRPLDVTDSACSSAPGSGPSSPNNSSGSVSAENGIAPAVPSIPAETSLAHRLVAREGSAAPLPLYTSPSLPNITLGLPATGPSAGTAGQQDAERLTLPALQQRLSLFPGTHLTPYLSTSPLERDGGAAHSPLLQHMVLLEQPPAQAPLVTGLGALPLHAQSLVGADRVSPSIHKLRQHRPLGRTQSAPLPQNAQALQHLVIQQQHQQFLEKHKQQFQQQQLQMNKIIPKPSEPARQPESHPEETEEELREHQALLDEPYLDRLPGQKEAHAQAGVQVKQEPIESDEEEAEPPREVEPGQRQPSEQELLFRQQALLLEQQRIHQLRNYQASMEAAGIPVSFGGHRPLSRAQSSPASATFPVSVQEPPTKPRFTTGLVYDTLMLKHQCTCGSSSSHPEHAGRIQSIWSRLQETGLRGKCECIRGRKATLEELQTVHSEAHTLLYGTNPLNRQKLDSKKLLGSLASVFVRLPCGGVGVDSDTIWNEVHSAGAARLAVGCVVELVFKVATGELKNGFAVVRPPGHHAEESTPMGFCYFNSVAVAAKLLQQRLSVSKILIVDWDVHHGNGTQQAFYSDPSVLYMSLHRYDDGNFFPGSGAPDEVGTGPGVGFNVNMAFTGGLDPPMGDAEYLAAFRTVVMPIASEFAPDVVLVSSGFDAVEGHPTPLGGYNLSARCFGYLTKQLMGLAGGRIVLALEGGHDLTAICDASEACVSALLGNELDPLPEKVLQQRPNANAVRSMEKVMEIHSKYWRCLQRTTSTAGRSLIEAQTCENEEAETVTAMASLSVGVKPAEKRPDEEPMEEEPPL
structure (smiles),measurement,setting,value
O=C(CCCCCCC(=O)Nc1ccccc1CN1CC[C@H](O)C1)NO,IC50,Histone deacetylase 4,7.12 µM
same,IC50,Histone deacetylase 5,5.39 µM
same,inhibition of growth at 10 µM,HL-60 [1],95%
same,inhibition of growth at 10 µM,Caco-2,58%
same,inhibition of growth at 10 µM,PC-3,29%
same,IC50,COLO 205,0.6 µM
same,IC50,MIA PaCa-2,1 µM
same,IC50,MCF7,1.5 µM
same,inhibition,Homo sapiens,Dose-dependent effect
same,T/C,P388,92.47%
same,Activity,HL-60 [2],90.4%
same,Activity,HL-60 [3],7.5%
same,Activity,HL-60 [4],89%
same,Activity,HL-60 [5],82.6%
same,Activity,HL-60 [6],32%
same,Activity,HL-60 [7],54.7%
same,Activity,MOLT-4 [8],95.1%
same,Activity,MOLT-4 [9],42.5%
same,Activity,MOLT-4 [10],1.9%
same,Activity,MOLT-4 [11],0.9%
same,Activity,HL-60 [12],Dose-dependent effect
same,Activity,MOLT-4 [13],Active
same,Activity,MOLT-4 [14],Active
same,Activity,THP-1 [15],Active
same,Activity,THP-1 [16],Active
